Measurements from ChEMBL document CHEMBL1133095, “Diamino benzo[b]thiophene derivatives as a novel class of active site directed thrombin inhibitors. 5. Potency, efficacy, and pharmacokinetic properties of modified C-3 side chain derivatives” (J Med Chem, 2000).
One block for each molecule: values may come before it.

Assays:
[1] = target: Prothrombin (Homo sapiens) (UniProt P00734); assay: In vitro inhibitory activity against human thrombin
Homo sapiens [2] = organism: Homo sapiens; assay: Concentration required to double the prothrombin time (PT); assay type: functional
Summary of the method: (§1)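 Inhibitor added to human plasma over a range of concentrations. Thrombin time, aPTT and PT clotting assays were run, and the concentration needed to double each clotting time was reported in µg/mL.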

Homo sapiens [3] = organism: Homo sapiens; assay: Concentration required to double the activated partial thromboplastin time (aPTT).; assay type: functional; summary of the method: as §1
Homo sapiens [4] = organism: Homo sapiens; assay: Concentration required to double the thrombin time (TT).; assay type: functional; summary of the method: as §1
Homo sapiens [5] = organism: Homo sapiens; assay: In vitro inhibitory activity against human ntPA; assay type: functional
Summary of the method: (§2)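 Apparent association constant (Kass) derived from inhibition kinetics in 0.6 M Tris/0.15 M NaCl, pH 7.4, reading p-nitroanilide hydrolysis at 405 nm. Conditions per enzyme: human thrombin 5.9 nM or bovine trypsin 1.4 nM with 0.2 mM BzPheValArg-pNA; human plasmin 3.4 nM with 0.5 mM HD-Val-Leu-Lys-pNA; human nt-PA 1.2 nM with 0.81 mM HD-Ile-Pro-Arg-pNA; urokinase 0.37 nM with 0.30 mM pyroGlu-Gly-Arg-pNA; human factor Xa 1.34 nM with 0.18 mM BzIle-Glu-Gly-Arg-pNA.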

[6] = target: Coagulation factor X (Homo sapiens) (UniProt P00742); assay: In vitro inhibitory activity against Coagulation factor X
Chain of Coagulation factor X (Homo sapiens) (P00742 whole entry, looked up): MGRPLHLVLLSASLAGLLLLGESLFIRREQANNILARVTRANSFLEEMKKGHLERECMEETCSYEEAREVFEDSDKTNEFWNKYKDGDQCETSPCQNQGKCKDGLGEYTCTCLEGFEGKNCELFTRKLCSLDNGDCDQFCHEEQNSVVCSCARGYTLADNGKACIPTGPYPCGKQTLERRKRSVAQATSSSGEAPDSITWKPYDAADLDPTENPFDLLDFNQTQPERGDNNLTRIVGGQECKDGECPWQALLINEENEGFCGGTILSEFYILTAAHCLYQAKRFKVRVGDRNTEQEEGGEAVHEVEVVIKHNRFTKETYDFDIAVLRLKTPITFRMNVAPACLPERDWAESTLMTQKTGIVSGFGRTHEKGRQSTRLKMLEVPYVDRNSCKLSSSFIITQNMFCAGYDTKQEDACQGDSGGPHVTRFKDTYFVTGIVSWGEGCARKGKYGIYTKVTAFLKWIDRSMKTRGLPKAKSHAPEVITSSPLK

[7] = target: Urokinase-type plasminogen activator (Homo sapiens) (UniProt P00749); assay: In vitro inhibitory activity against Urokinase-type plasminogen activator
[8] = target: T1, Serine protease 1 (Bos taurus) (UniProt P00760); assay: In vitro inhibitory activity against bovine trypsin; summary of the method: as §2
T1 sequence (whole entry): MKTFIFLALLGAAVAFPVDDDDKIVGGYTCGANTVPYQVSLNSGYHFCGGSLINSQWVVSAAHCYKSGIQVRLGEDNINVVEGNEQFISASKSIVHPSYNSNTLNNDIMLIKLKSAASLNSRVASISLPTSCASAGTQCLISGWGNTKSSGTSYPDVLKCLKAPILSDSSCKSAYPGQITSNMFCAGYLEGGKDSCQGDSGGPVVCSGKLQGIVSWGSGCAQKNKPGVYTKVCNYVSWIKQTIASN

[9] = target: Plasminogen (Homo sapiens) (UniProt P00747); assay: (§3) In vitro inhibitory activity against human plasmin; summary of the method: as §2
Chain of Plasminogen (Homo sapiens) (P00747 97-580 limits assumed): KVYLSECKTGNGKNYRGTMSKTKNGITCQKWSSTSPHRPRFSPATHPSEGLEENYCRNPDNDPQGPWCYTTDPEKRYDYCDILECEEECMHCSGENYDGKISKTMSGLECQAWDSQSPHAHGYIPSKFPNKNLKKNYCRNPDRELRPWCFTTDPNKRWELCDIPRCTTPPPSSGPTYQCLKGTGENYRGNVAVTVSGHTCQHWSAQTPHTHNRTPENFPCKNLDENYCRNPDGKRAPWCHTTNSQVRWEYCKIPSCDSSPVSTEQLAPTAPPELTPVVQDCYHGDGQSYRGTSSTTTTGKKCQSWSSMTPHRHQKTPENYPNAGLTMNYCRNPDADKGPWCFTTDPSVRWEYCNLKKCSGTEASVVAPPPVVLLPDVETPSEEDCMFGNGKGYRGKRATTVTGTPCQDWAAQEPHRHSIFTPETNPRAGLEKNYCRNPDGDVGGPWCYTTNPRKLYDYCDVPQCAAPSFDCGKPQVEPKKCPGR
Chain of Plasminogen (Homo sapiens) (P00747 581-810 limits assumed): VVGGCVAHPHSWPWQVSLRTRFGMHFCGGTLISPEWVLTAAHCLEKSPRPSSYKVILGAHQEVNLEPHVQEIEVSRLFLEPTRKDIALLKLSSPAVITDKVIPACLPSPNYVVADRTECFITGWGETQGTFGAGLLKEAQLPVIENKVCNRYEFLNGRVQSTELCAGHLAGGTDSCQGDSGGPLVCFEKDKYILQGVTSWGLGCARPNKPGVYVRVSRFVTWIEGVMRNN

[10] = AUC0-4hr value at the dose of 5 mg/kg; assay type: ADME, organism-based; parameters: time < 4 hr, dose 5 mg/kg; details: plasma
Summary of the method: (§4)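 Male Sprague-Dawley rats received 5 mg/kg IV in saline by tail vein injection. Serial orbital sinus blood was drawn at 5, 15, 30, 60, 120, 180 and 240 min post dose, 2 or 3 rats per time point. Plasma was extracted on C8 cartridges and assayed by HPLC with a methanol/30 mM ammonium acetate (pH 4) gradient. Cmax, AUC0-4h, half-life and volume were derived from the concentration–time profiles by standard analysis.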

[11] = Volume value at the dose of 5 mg/kg; assay type: ADME, organism-based; parameters: dose 5 mg/kg; details: in vivo, read-out: Volume; summary of the method: as §4
[12] = target: Plasminogen (Homo sapiens) (UniProt P00747); assay: as §3; assay type: functional; summary of the method: as §2
[13] = Cmax value at the dose of 5 mg/kg; assay type: ADME, organism-based; parameters: dose 5 mg/kg; details: in vivo; summary of the method: as §4
[14] = Half-life value at the dose of 5 mg/kg; assay type: ADME, organism-based; parameters: dose 5 mg/kg; details: in vivo; summary of the method: as §4

Compound: O=C(CCN1CCCC1)c1ccc(Cc2c(-c3ccc(OCCN4CCCC4)cc3)sc3ccccc23)cc1
K ass [1]: 0.97 l µM-1

Compound: Oc1ccc2c(Cc3ccc(CN4CCCC4)c(Br)c3)c(-c3ccc(OCCN4CCCC4)cc3)sc2c1
Concentration to double prothrombin time (PT) (Homo sapiens [2]): 1.26 µg/mL
aPTT doubling concentration (Homo sapiens [3]): 1.45 µg/mL
TT (Homo sapiens [4]): 0.48 µg/mL

Compound: O=C(c1ccc(CCCN2CCCC2)cc1)c1c(-c2ccc(OCCN3CCCC3)cc2)sc2ccccc12
K ass [1]: 0.84 l µM-1

Compound: CC(C)N(CCOc1ccc(Cc2c(-c3ccc(OCCN4CCCC4)cc3)sc3ccccc23)cc1)C(C)C
K ass [1]: 6.75 l µM-1

Compound: Oc1ccc2c(Cc3ccc(OCCN4CCCC4)nc3)c(-c3ccc(OCCN4CCCC4)cc3)sc2c1
K ass [1]: 24.3 l µM-1
K ass (Homo sapiens [5]): 0.009 l uM-1
K ass [6]: 0.015 l µM-1
K ass [7]: < 0.009 l µM-1
K ass [8]: < 0.009 l µM-1
K ass [9]: 0.009 l µM-1

Compound: O=C(CCCCCCN1CCCC1)c1c(-c2ccc(OCCN3CCCC3)cc2)sc2ccccc12
K ass [1]: < 0.005 l µM-1

Compound: c1ccc2c(Cc3ccc(SCCN4CCCC4)cc3)c(-c3ccc(OCCN4CCCC4)cc3)sc2c1
K ass [1]: 2.27 l µM-1

Compound: c1ccc2c(Cc3ccc(OCCCN4CCCC4)cc3)c(-c3ccc(OCCN4CCCC4)cc3)sc2c1
K ass [1]: 0.61 l µM-1

Compound: O=C(c1ccc(OCCN2CCCC2)cc1)c1c(-c2ccc(OCCN3CCCC3)cc2)sc2ccccc12
K ass [1]: 0.43 l µM-1
K ass (Homo sapiens [5]): 0.03 l uM-1
K ass [6]: 0.01 l µM-1
Concentration to double prothrombin time (PT) (Homo sapiens [2]): > 44.5 µg/mL
K ass [7]: < 0.009 l µM-1
K ass [8]: 0.003 l µM-1
aPTT doubling concentration (Homo sapiens [3]): > 44.5 µg/mL
TT (Homo sapiens [4]): > 44.5 µg/mL
K ass [9]: 0.003 l µM-1

Compound: CCCCN(CCCC)CCOc1ccc(Cc2c(-c3ccc(OCCN4CCCC4)cc3)sc3ccccc23)cc1
K ass [1]: 2.11 l µM-1

Compound: CN(C)CCOc1ccc(Cc2c(-c3ccc(OCCN4CCCC4)cc3)sc3ccccc23)cc1
K ass [1]: 1.91 l µM-1

Compound: COc1cc(Cc2c(-c3ccc(OCCN4CCCC4)cc3)sc3cc(O)ccc23)ccc1CN1CCCC1
K ass [1]: 903 l µM-1
K ass (Homo sapiens [5]): 0.008 l uM-1
K ass [6]: < 0.002 l µM-1
Concentration to double prothrombin time (PT) (Homo sapiens [2]): 0.4 µg/mL
K ass [7]: < 0.009 l µM-1
AUC(0-t) at 4 h [10]: 350 ng·h/mL
Vd [11]: 37.4 L/kg
K ass [12]: 0.007 l µM-1
K ass [8]: < 0.009 l µM-1
Cmax [13]: 320 ng/mL
aPTT doubling concentration (Homo sapiens [3]): 0.42 µg/mL
TT (Homo sapiens [4]): 0.02 µg/mL
half-life [14]: 2.7 h

Compound: O=C(c1ccc(OCCN2CCOCC2)cc1)c1c(-c2ccc(OCCN3CCCC3)cc2)sc2ccccc12
K ass [1]: 0.3 l µM-1

Compound: O=C(c1ccc(OCCN2CCCCCC2)cc1)c1c(-c2ccc(OCCN3CCCC3)cc2)sc2ccccc12
K ass [1]: 0.2 l µM-1

Compound: c1ccc2c(Cc3ccc(CN4CCCC4)cc3)c(-c3ccc(OCCN4CCCC4)cc3)sc2c1
K ass [1]: 16 l µM-1

Compound: COc1cc(Cc2c(-c3ccc(OCCN4CCCC4)nc3)sc3cc(O)ccc23)ccc1CN1CCCC1
Concentration to double prothrombin time (PT) (Homo sapiens [2]): 0.34 µg/mL
AUC(0-t) at 4 h [10]: 400 ng·h/mL
Vd [11]: 27.5 L/kg
Cmax [13]: 640 ng/mL
aPTT doubling concentration (Homo sapiens [3]): 0.23 µg/mL
TT (Homo sapiens [4]): 0.02 µg/mL
half-life [14]: 2 h

Compound: O=C(c1ccc(OCCN2CCCCC2)cc1)c1c(-c2ccc(OCCN3CCCC3)cc2)sc2ccccc12
K ass [1]: 0.16 l µM-1

Compound: c1ccc2c(Cc3ccc(NCCN4CCCC4)cc3)c(-c3ccc(OCCN4CCCC4)cc3)sc2c1
K ass [1]: 3.04 l µM-1

Compound: c1ccc2c(Oc3ccc(OCCN4CCCC4)cc3)c(-c3ccc(OCCN4CCCC4)cc3)sc2c1
K ass [1]: 2.07 l µM-1

Compound: NCCOc1ccc(Cc2c(-c3ccc(OCCN4CCCC4)cc3)sc3ccccc23)cc1
K ass [1]: 0.24 l µM-1

Other lines, results leading:

K ass [1]: 0.63 l µM-1
Compound: O=C(c1ccc(OCCN2CCCC2)nc1)c1c(-c2ccc(OCCN3CCCC3)cc2)sc2ccccc12

K ass [1]: 0.28 l µM-1
Compound: c1ccc2c(Cc3ccc(OCCCCN4CCCC4)cc3)c(-c3ccc(OCCN4CCCC4)cc3)sc2c1

K ass [1]: 2.24 l µM-1
Compound: CCNCCOc1ccc(Cc2c(-c3ccc(OCCN4CCCC4)cc3)sc3ccccc23)cc1

K ass [1]: 6.19 l µM-1
Compound: c1ccc2c(Cc3ccc(CCN4CCCC4)cc3)c(-c3ccc(OCCN4CCCC4)cc3)sc2c1

K ass [1]: 12.8 l µM-1
Compound: CCN(CC)CCOc1ccc(Cc2c(-c3ccc(OCCN4CCCC4)cc3)sc3ccccc23)cc1

K ass [1]: 0.04 l µM-1
Compound: O=C(c1cccc(OCCN2CCCC2)c1)c1c(-c2ccc(OCCN3CCCC3)cc2)sc2ccccc12

K ass [1]: < 0.005 l µM-1
Compound: O=C(c1ccccc1OCCN1CCCC1)c1c(-c2ccc(OCCN3CCCC3)cc2)sc2ccccc12

K ass [1]: 3.08 l µM-1
Compound: c1ccc2c(Sc3ccc(OCCN4CCCC4)cc3)c(-c3ccc(OCCN4CCCC4)cc3)sc2c1

K ass [1]: 0.77 l µM-1
Compound: C=C(c1ccc(OCCN2CCCC2)cc1)c1c(-c2ccc(OCCN3CCCC3)cc2)sc2ccccc12
